Source: PubChem
Rows were chosen to be rich in hits. Some 5.2% of all compounds tested hit in one or more screens of this group.
M1 agonist: agonists of M1 muscarinic receptor. CHO-M1 cells, Fluo-4 calcium fluorescence, agonist mode; stronger effect = higher value. B-score at 10 µM. 3% of 64,000 active. AID 626;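 active = fluorescence rise, raw or as B-score row- and column-corrected plate score, outside the 99.7% band of its plate's samples, either direction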
E coli WT exp: blocks growth of wild type E. coli BW25113; OD600 absorbance; growth inhibition, % at 100 µM; 0.15% of 98,000 active; AID 710;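 active = growth inhibition above about 50% at one test dose, limit read from the data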;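 also: growth measured after 20 h incubation at 37 °C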
AP complement: alternative pathway complement inhibition, orthogonal assay | AID 1235 | inhibition, % at 5 µM | Human serum alternative complement pathway, LPS-coated ELISA, C3 deposition; tested in compound mixtures | 0.08% of 62,000 active;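 active = inhibition above 30% in each of the two pooled mixtures holding the compound, so the lower value exceeds 30%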
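Test system: human serum complement alternative pathway, C3 deposition onto LPS / Medium: Mg2+-EGTA GVB++ buffer containing human serum at 1:15 dilution / Probe or stimulus: Plate-bound LPS / Times: 1 h at 37 °C / Signal: ELISA with HRP anti-human C3 antibody, TMB substrate, absorbance 450 nm / Measure: percent inhibition / Repeats: two pool placements per compound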
WNV protease inh: WNV NS2B-NS3 proteinase inhibition; P06935; WNV NS2B-NS3 protease, fluorogenic substrate Ex360/Em465; stronger effect = lower value; z-score (concentration not given with the values); 0.18% of 65,000 active; AID 577; in the data active = z-score below about -3
Target sequence (P06935 1371-1501 limits assumed): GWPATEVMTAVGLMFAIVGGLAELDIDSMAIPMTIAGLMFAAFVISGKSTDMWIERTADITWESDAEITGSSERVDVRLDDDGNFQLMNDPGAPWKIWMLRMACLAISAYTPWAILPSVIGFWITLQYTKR
Target sequence (P06935 1502-1679 limits assumed): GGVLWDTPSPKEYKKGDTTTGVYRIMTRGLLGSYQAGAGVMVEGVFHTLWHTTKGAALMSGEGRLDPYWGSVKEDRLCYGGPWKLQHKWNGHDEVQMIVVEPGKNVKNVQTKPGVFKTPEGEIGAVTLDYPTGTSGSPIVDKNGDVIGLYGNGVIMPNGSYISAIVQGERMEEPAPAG
Ecoli tolC: growth inhibitors of E. coli BW25113 tolC mutant; OD615; growth inhibition, % at 10 µM (by protocol); 2.2% of 65,000 active; AID 573;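 active = growth inhibition at or above a cutoff equal to the mean over every tested compound plus 3 SD, cut at about 60% in these data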;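 also: growth measured after 20 h incubation at 37 °C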
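signal = optical density read at 615 nm | test system = E. coli ΔtolC::kan strain BW25113 | timing = 20 h compound exposure of bacteria at 37 °C | buffer or medium = LB medium plus 50 µg/mL kanamycin | compound dosing = 10 µM final, single dose | evaluation = % inhibition of E. coli growth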
M1 antagonist: blocks the rat M1 muscarinic receptor response to acetylcholine; P08482; CHO-M1 cells, Fluo-4 calcium, ACh EC80 antagonist mode; stronger effect = lower value; B-score at 10 µM; 3.4% of 64,000 active;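 active = calcium fluorescence response, raw or row-and-column corrected B-score, differing from the plate sample mean either way at a set confidence level, mostly lower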
Hits are given with their value; 0 = inactive; - = not tested or not shown.

SMILES	M1 agonist	E coli WT exp	AP complement	WNV protease inh	Ecoli tolC	M1 antagonist
Cc1ccc2cc(C#N)c(SCC(=O)NCC3CCCO3)nc2c1 (stereo not given)	0	0	0	0	0	0
Cc1ccc(C)c(C(=O)CSc2n[nH]c(-c3ccncc3)n2)c1	0	0	0	0	99	0
Cc1ccc(C)c(S(=O)(=O)C(C#N)c2nc3ccccc3nc2N2CCOCC2)c1 (stereo not given)	0	0	0	0	70.0	0
COC(=O)CSc1nc(NC#N)nc(NC(C)C)n1	-	0	-	-	-	-
CCOC(=O)c1c(C)n(C)c2ccc(OC)c(NC(=O)CN3CCCCC3)c12	0	0	-	-3.4	0	0
COc1ccc(CCN2C(=S)NC3CC2(C)Oc2ccc([N+](=O)[O-])cc23)cc1OC (stereo not given)	-	0	-	-	-	-
O=C(c1ccc(Cl)cc1)C1C2C(=O)N(c3ccccc3)C(=O)C2C2CCCN21 (stereo not given)	15	0	0	0	0	0
CC(=O)NCCCc1c[nH]c2ccc(Cl)cc12	0	0	0	0	0	0
COc1ccc(CCNC(=O)COc2ccc(S(=O)(=O)NC(C)C)cc2Cl)cc1OC	-	0	-	-	-	-
CCOC(=O)COn1c(=O)c(=O)n(O)c2ccccc21	0	0	0	0	0	0
COc1ccc(CN2CCc3ccccc3C2)c(OC)c1OC	-	0	-	-	-	-
CC(C)Oc1ccc(Cc2cnc(N)nc2N)cc1	-	71	-	-	-	-
CCN(CC)C(=O)C1CCN(S(=O)(=O)c2ccc(C3CNC(=O)C3)cc2)CC1 (stereo not given)	0	0	0	0	0	0
C=CCOc1c(Cl)cc(C2NC(=O)NC(C)=C2C(=O)OC)cc1Cl (stereo not given)	0	0	0	0	0	0
Cc1ccc(-c2nnc(SCc3nc4ccccc4[nH]3)n2Cc2ccco2)cc1	-	0	-	-	-	-
COc1cc(-n2c3nc4ccccc4nc3c3c(=O)n(Cc4ccco4)cnc32)cc(OC)c1OC	0	-	0	0	0	0
COc1cccc(CN(CC2CCCO2)S(=O)(=O)c2ccc(S(=O)(=O)N(C)C)cc2)c1 (stereo not given)	-	0	-	-	-	-
O=C(NCC1CCCO1)C1c2ccccc2C(=O)N1C1CCCCCC1 (stereo not given)	9.2	0	0	0	0	0
O=C(CSc1nnc2scc(-c3ccccc3)n12)Nc1nsc(-c2ccccc2)n1	0	0	0	0	62	0
COC(=O)C1CCN(c2nc3ccccc3nc2C(C#N)C(=O)NCCc2ccccc2)CC1 (stereo not given)	25	0	-	0	0	0
COc1nc2c(C)cccc2cc1-c1noc(-c2ccncc2)n1	0	-	0	0	0	0
CCOC(=O)c1cnc(-n2nc(C)cc2C)nc1NCCO	-	0	-	-	-	-
O=C(CN1C2CCC1CC(NC(=O)Nc1ccccc1)C2)NCc1ccco1 (stereo not given)	0	0	0	0	0	0
Cc1nn(-c2ccc(F)cc2)c2sc(C(=O)N3CCCCCC3)cc12	0	0	0	0	97	0
CC1CCCCN1C(=O)CSc1nc(C2CC2)nc2c1cnn2-c1ccccc1 (stereo not given)	0	0	0	0	67	0
SMILES	M1 agonist	E coli WT exp	AP complement	WNV protease inh	Ecoli tolC	M1 antagonist
CCn1c(=O)c(C(=O)Nc2nc3ccccc3[nH]2)c(O)c2ccccc21	0	0	0	0	0	0
O=C(Nc1nccs1)C(NS(=O)(=O)c1ccc(Br)s1)c1ccccc1 (stereo not given)	0	0	0	0	61	0
Cc1ccc2c(c1)c1c(n2CC(O)Cn2c(C)nc3ccccc32)/C(=N\O)CCC1 (stereo not given)	0	0	0	0	78	0
C=CCn1cnc2c(c1=O)c1nc3ccccc3nc1n2/N=C/c1cccc(OC)c1OC	4.78	-	0	0	0	0
COc1ccc(N=CC2=C(O)CCCC2=O)cc1	0	0	0	-4.2	0	0
CC(O)c1c(OCc2ccccc2)ncnc1OCc1ccccc1 (stereo not given)	0	0	0	0	66	0
CCN(CC)C(=O)c1sc2nc(-c3cccs3)cc(-c3cccs3)c2c1N	14.6	-	0	0	0	0
Cc1nn(-c2ccc(Cl)cc2)c2sc(C(=O)N3CCN(c4ccccn4)CC3)cc12	0	0	0	0	0	0
